Reference: ChEMBL document CHEMBL4689842, “EUbOPEN Chemogenomics Library wave 1” (2021)
Where “and” joins values, the source holds several entries; their conditions need not be identical. Equal values may be shown once.

System: U2OS
Experiment: Multiplex assay against U2OS
Type: toxicity, cell-based
Settings: human
How it was run: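 Tubulin, mitochondrial-mass and membrane-permeability phenotypes are per cents of healthy-nucleus cells. Cells were gated by CellPathfinder machine learning into Hoechst high-intensity objects or normal cells, normal cells into healthy, pyknosed or fragmented nuclei, and pyknosed cells into mitotic or apoptotic. Before that, live cells stained at seeding with Hoechst33342, BioTracker Green Microtubule Cytoskeleton Dye, MitoTracker Red and Annexin V Alexa Fluor 680 were imaged on a CQ1 microscope at 37°C and 5% CO2 after compound addition.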

[1] = 12 h, 10 µM, compound concentration 10 uM, replicate 1
[2] = 12 h, 10 µM, compound concentration 10 uM, replicate 2
[3] = 24 h, 10 µM, compound concentration 10 uM, replicate 1
[4] = 24 h, 10 µM, compound concentration 10 uM, replicate 2
[5] = 12 h, 1 µM, compound concentration 1 uM, replicate 1
[6] = 12 h, 1 µM, compound concentration 1 uM, replicate 2
[7] = 24 h, 1 µM, compound concentration 1 uM, replicate 1
[8] = 24 h, 1 µM, compound concentration 1 uM, replicate 2
[9] = 48 h, 1 µM, compound concentration 1 uM, replicate 1
[10] = 48 h, 1 µM, compound concentration 1 uM, replicate 2
[11] = 48 h, 10 µM, compound concentration 10 uM, replicate 1
[12] = 48 h, 10 µM, compound concentration 10 uM, replicate 2

In the case of `CNCc1ccccc1-c1csc([C@@H](C)Nc2nc(C)nc3cc(OC)c(OC)cc23)c1` [BAY-293], the “Population Apoptotic (%)” value [1] is reported as 63% and 46%, the “Population Healthy Nuclei (%)” value [1] is reported as 36% and 80% and the “Population Hoechst High Intensity Objects (%)” value [1] is reported as 5% and 4%. The “Population Membrane Permeable-Phenotype (%)” value [1] was 73% and 54%, the “Population Mitochondria Different-Phenotype (%)” value [1] was 88% and 36% and the “Population Mitotic Cells (%)” value [1] was 36% and 53%. The “Population Normal (%)” value [1] was 94% and 95%, the “Population Tubulin-Different-Phenotype (%)” value [1] was 100% and 98% and the “Population Apoptotic (%)” value [2] was 54% and 52%. The “Population Fragmented Nuclei (%)” value [2] was 9% and 17%, the “Population Healthy Nuclei (%)” value [2] was 72% and 52% and the “Population Hoechst High Intensity Objects (%)” value [2] was 14% and 16%. The “Population Membrane Permeable-Phenotype (%)” value [2] was 46% and 75%, the “Population Mitochondria Different-Phenotype (%)” value [2] was 56% and 97% and the “Population Mitotic Cells (%)” value [2] was 45% and 47%. For the same compound, the “Population Normal (%)” value [2] was 85% and 83%, the “Population Pyknosed Nuclei (%)” value [2] was 17% and 30% and the “Population Tubulin-Different-Phenotype (%)” value [2] was 97%. The “Population Apoptotic (%)” value [3] was 91%, the “Population Fragmented Nuclei (%)” value [3] was 19% and 7% and the “Population Hoechst High Intensity Objects (%)” value [3] was 19% and 7%. For the same compound, the “Population Membrane Permeable-Phenotype (%)” value [3] was 100% and 52%, the “Population Mitochondria Different-Phenotype (%)” value [3] was 100% and 64% and the “Population Mitotic Cells (%)” value [3] was 8%. The “Population Normal (%)” value [3] was 80% and 92%, the “Population Pyknosed Nuclei (%)” value [3] was 66% and 27% and the “Population Tubulin-Different-Phenotype (%)” value [3] was 100% and 97%. The “Population Apoptotic (%)” value [4] was 84% and 45%, the “Population Fragmented Nuclei (%)” value [4] was 25% and 10% and the “Population Healthy Nuclei (%)” value [4] was 30% and 60%. The “Population Hoechst High Intensity Objects (%)” value [4] was 10% and 8%, the “Population Membrane Permeable-Phenotype (%)” value [4] was 91% and 43% and the “Population Mitochondria Different-Phenotype (%)” value [4] was 95% and 72%. The “Population Normal (%)” value [4] was 89% and 91%, the “Population Pyknosed Nuclei (%)” value [4] was 44% and 28% and the “Population Tubulin-Different-Phenotype (%)” value [4] was 95% and 96%.

With `CC(C)(C)NC[C@H](O)COc1nsnc1N1CCOCC1` [TIMOLOL] the “Population Apoptotic (%)” value [5] was 77%, the “Population Fragmented Nuclei (%)” value [5] was 12% and the “Population Healthy Nuclei (%)” value [5] was 80%. The “Population Hoechst High Intensity Objects (%)” value [5] was 7%, the “Population Membrane Permeable-Phenotype (%)” value [5] was 4% and the “Population Mitochondria Different-Phenotype (%)” value [5] was 9%. For the same compound, the “Population Mitotic Cells (%)” value [5] was 22%, the “Population Pyknosed Nuclei (%)” value [5] was 7% and the “Population Tubulin-Different-Phenotype (%)” value [5] was 8%. For the same compound, the “Population Apoptotic (%)” value [6] was 100%, the “Population Fragmented Nuclei (%)” value [6] was 5% and the “Population Healthy Nuclei (%)” value [6] was 88%. The “Population Hoechst High Intensity Objects (%)” value [6] was 8%, the “Population Membrane Permeable-Phenotype (%)” value [6] was 8% and the “Population Mitochondria Different-Phenotype (%)” value [6] was 11%. The “Population Mitotic Cells (%)” value [6] was 0%, the “Population Normal (%)” value [6] was 92% and the “Population Pyknosed Nuclei (%)” value [6] was 5%. The “Population Tubulin-Different-Phenotype (%)” value [6] was 18%, the “Population Apoptotic (%)” value [1] was 30% and the “Population Fragmented Nuclei (%)” value [1] was 8%. The “Population Healthy Nuclei (%)” value [1] was 77%, the “Population Hoechst High Intensity Objects (%)” value [1] was 6% and the “Population Membrane Permeable-Phenotype (%)” value [1] was 6%. The “Population Mitochondria Different-Phenotype (%)” value [1] was 8%, the “Population Mitotic Cells (%)” value [1] was 69% and the “Population Normal (%)” value [1] was 93%. The “Population Pyknosed Nuclei (%)” value [1] was 14%, the “Population Tubulin-Different-Phenotype (%)” value [1] was 8% and the “Population Apoptotic (%)” value [2] was 33%. For the same compound, the “Population Healthy Nuclei (%)” value [2] was 79%, the “Population Hoechst High Intensity Objects (%)” value [2] was 3% and the “Population Membrane Permeable-Phenotype (%)” value [2] was 4%. The “Population Mitochondria Different-Phenotype (%)” value [2] was 7%, the “Population Mitotic Cells (%)” value [2] was 66% and the “Population Normal (%)” value [2] was 96%. The “Population Pyknosed Nuclei (%)” value [2] was 11%, the “Population Tubulin-Different-Phenotype (%)” value [2] was 4% and the “Population Apoptotic (%)” value [7] was 63%. For the same compound, the “Population Fragmented Nuclei (%)” value [7] was 10%, the “Population Healthy Nuclei (%)” value [7] was 82% and the “Population Hoechst High Intensity Objects (%)” value [7] was 4%. The “Population Mitochondria Different-Phenotype (%)” value [7] was 7%, the “Population Mitotic Cells (%)” value [7] was 36% and the “Population Normal (%)” value [7] was 95%. For the same compound, the “Population Tubulin-Different-Phenotype (%)” value [7] was 12%, the “Population Apoptotic (%)” value [8] was 50% and the “Population Fragmented Nuclei (%)” value [8] was 11%. For the same compound, the “Population Healthy Nuclei (%)” value [8] was 81%, the “Population Hoechst High Intensity Objects (%)” value [8] was 5% and the “Population Membrane Permeable-Phenotype (%)” value [8] was 2%. The “Population Mitochondria Different-Phenotype (%)” value [8] was 18%, the “Population Mitotic Cells (%)” value [8] was 50% and the “Population Normal (%)” value [8] was 94%. For the same compound, the “Population Pyknosed Nuclei (%)” value [8] was 6%, the “Population Tubulin-Different-Phenotype (%)” value [8] was 21% and the “Population Apoptotic (%)” value [3] was 20%. For the same compound, the “Population Fragmented Nuclei (%)” value [3] was 7%, the “Population Healthy Nuclei (%)” value [3] was 85% and the “Population Hoechst High Intensity Objects (%)” value [3] was 5%. The “Population Membrane Permeable-Phenotype (%)” value [3] was 5%, the “Population Mitochondria Different-Phenotype (%)” value [3] was 2% and the “Population Mitotic Cells (%)” value [3] was 80%. The “Population Normal (%)” value [3] was 94%, the “Population Pyknosed Nuclei (%)” value [3] was 6% and the “Population Tubulin-Different-Phenotype (%)” value [3] was 5%. For the same compound, the “Population Apoptotic (%)” value [4] was 41%, the “Population Healthy Nuclei (%)” value [4] was 81% and the “Population Hoechst High Intensity Objects (%)” value [4] was 2%. For the same compound, the “Population Membrane Permeable-Phenotype (%)” value [4] was 3%, the “Population Mitochondria Different-Phenotype (%)” value [4] was 5% and the “Population Mitotic Cells (%)” value [4] was 58%. For the same compound, the “Population Normal (%)” value [4] was 97%, the “Population Pyknosed Nuclei (%)” value [4] was 11% and the “Population Tubulin-Different-Phenotype (%)” value [4] was 4%. For the same compound, the “Population Apoptotic (%)” value [9] was 23%, the “Population Membrane Permeable-Phenotype (%)” value [9] was 1% and the “Population Mitochondria Different-Phenotype (%)” value [9] was 12%. For the same compound, the “Population Mitotic Cells (%)” value [9] was 76%, the “Population Tubulin-Different-Phenotype (%)” value [9] was 5% and the “Population Apoptotic (%)” value [10] was 42%. The “Population Fragmented Nuclei (%)” value [10] was 5%, the “Population Healthy Nuclei (%)” value [10] was 88% and the “Population Hoechst High Intensity Objects (%)” value [10] was 1%. For the same compound, the “Population Membrane Permeable-Phenotype (%)” value [10] was 13%, the “Population Mitochondria Different-Phenotype (%)” value [10] was 17% and the “Population Mitotic Cells (%)” value [10] was 57%. The “Population Normal (%)” value [10] was 98%, the “Population Pyknosed Nuclei (%)” value [10] was 5% and the “Population Tubulin-Different-Phenotype (%)” value [10] was 21%. The “Population Apoptotic (%)” value [11] was 46%, the “Population Fragmented Nuclei (%)” value [11] was 1% and the “Population Healthy Nuclei (%)” value [11] was 93%. For the same compound, the “Population Hoechst High Intensity Objects (%)” value [11] was 2%, the “Population Membrane Permeable-Phenotype (%)” value [11] was 1% and the “Population Mitochondria Different-Phenotype (%)” value [11] was 9%. The “Population Mitotic Cells (%)” value [11] was 53%, the “Population Normal (%)” value [11] was 97% and the “Population Tubulin-Different-Phenotype (%)” value [11] was 6%. The “Population Apoptotic (%)” value [12] was 27%, the “Population Fragmented Nuclei (%)” value [12] was 3% and the “Population Healthy Nuclei (%)” value [12] was 91%. The “Population Hoechst High Intensity Objects (%)” value [12] was 1%, the “Population Membrane Permeable-Phenotype (%)” value [12] was 4% and the “Population Mitochondria Different-Phenotype (%)” value [12] was 10%. For the same compound, the “Population Mitotic Cells (%)” value [12] was 72%, the “Population Normal (%)” value [12] was 98% and the “Population Pyknosed Nuclei (%)” value [12] was 4%. The “Population Tubulin-Different-Phenotype (%)” value [12] was 13%.
